According to ChEMBL document CHEMBL4354843, “Structure-Based Design of a Potent and Selective Covalent Inhibitor for SRC Kinase That Targets a P-Loop Cysteine” (J Med Chem, 2020):

Tests used:
[1] = molecular target: Macrophage-stimulating protein receptor (Homo sapiens) (UniProt Q04912); experiment: Binding affinity to wild-type human partial length MST1R (I1057 to L1363 residues) expressed in bacterial expression system assessed as residual binding level at 1 uM by Kinomescan method relative to control
[2] = molecular target: Serine/threonine-protein kinase D3 (Homo sapiens) (UniProt O94806); experiment: Binding affinity to wild-type human partial length PRKD3 (S543 to E863 residues) expressed in bacterial expression system assessed as residual binding level at 1 uM by Kinomescan method relative to control
How it was run: (§1)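 Active-site-directed competition binding panel of 468 kinases (KinomeScan), compound at 1 μM. The read-out is kinase remaining bound, given as a percentage of the DMSO control. […]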

[3] = molecular target: Tyrosine-protein kinase receptor Tie-1 (Homo sapiens) (UniProt P35590); experiment: Binding affinity to wild-type human partial length TIE1 (T819 to A1138 residues) expressed in bacterial expression system assessed as residual binding level at 1 uM by Kinomescan method relative to control
Tyrosine-protein kinase receptor Tie-1 (Homo sapiens), sequence (P35590 whole entry, the tested form may be a part): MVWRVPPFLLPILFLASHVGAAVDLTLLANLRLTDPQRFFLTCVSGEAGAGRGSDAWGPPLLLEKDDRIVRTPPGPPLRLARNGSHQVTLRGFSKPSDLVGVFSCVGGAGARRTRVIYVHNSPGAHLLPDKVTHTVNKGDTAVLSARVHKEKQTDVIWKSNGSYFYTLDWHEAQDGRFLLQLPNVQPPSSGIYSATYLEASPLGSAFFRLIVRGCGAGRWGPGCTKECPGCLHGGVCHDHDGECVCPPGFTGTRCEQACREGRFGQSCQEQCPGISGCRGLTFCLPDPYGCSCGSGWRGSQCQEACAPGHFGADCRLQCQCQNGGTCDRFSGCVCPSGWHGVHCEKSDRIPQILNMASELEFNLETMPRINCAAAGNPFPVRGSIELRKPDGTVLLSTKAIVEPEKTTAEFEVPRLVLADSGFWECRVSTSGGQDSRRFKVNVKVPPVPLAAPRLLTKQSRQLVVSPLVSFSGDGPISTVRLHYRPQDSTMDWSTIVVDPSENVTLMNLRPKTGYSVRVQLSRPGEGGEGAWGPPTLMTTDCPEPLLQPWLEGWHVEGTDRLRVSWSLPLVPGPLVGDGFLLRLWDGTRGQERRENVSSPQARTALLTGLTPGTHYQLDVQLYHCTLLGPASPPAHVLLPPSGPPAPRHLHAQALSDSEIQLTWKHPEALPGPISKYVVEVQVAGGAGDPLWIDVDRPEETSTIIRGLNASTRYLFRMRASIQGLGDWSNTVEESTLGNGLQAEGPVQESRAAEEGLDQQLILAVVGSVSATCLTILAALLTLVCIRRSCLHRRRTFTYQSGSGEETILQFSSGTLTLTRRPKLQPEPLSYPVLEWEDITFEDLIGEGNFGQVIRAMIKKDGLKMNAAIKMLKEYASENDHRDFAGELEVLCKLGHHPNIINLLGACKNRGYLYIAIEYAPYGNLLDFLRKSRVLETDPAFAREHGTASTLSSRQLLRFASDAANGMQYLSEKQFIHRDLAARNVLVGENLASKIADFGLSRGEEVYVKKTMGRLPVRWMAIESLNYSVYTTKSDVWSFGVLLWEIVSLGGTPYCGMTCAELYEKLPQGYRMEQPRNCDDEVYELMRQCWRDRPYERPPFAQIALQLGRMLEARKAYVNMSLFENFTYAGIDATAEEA
How it was run: (§2)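 Active site-directed competition binding panel (KinomeScan, 468 kinases). Test compound at 1 μM. Read-out is kinase binding remaining versus DMSO control, expressed as percent of control. Scores above 35% are treated as weak binding.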

[4] = molecular target: RAC-gamma serine/threonine-protein kinase (Homo sapiens) (UniProt Q9Y243); experiment: Binding affinity to wild-type human partial length AKT3 expressed in bacterial expression system assessed as residual binding level at 1 uM by Kinomescan method relative to control
RAC-gamma serine/threonine-protein kinase (Homo sapiens), sequence (Q9Y243 whole entry, the tested form may be a part): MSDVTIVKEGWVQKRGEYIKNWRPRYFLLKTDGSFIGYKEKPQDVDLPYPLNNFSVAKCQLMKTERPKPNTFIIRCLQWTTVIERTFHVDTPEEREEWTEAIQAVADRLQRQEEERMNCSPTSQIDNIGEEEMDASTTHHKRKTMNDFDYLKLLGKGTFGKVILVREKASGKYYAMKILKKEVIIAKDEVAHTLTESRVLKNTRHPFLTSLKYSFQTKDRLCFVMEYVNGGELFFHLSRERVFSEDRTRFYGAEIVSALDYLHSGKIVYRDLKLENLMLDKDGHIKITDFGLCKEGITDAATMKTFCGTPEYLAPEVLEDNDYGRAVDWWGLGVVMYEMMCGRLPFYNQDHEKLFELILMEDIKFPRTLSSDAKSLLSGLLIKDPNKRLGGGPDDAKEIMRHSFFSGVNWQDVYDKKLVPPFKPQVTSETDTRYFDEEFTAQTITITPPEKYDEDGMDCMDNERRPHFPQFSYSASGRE

[5] = molecular target: Mitogen-activated protein kinase 6 (Homo sapiens) (UniProt Q16659); experiment: Binding affinity to wild-type human partial length ERK3 (M1 to P413 residues) expressed in bacterial expression system assessed as residual binding level at 1 uM by Kinomescan method relative to control
[6] = test system: Tyrosine-protein kinase ABL1 (Homo sapiens), P00519 [F317L]; experiment: Binding affinity to human non-phosphorylated ABL1 F317L mutant (S229 to K512 residues) expressed in mammalian expression system assessed as residual binding level at 1 uM by Kinomescan method relative to control
How it was run: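 KinomeScan active site-directed competition binding panel (468 kinases), compound tested at 1 μM. Result expressed as remaining kinase signal versus DMSO control (percent of control).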

[7] = molecular target: Ephrin type-A receptor 6 (Homo sapiens) (UniProt Q9UF33); experiment: Binding affinity to wild-type human partial length EPHA6 (Y700 to E1046 residues) expressed in bacterial expression system assessed as residual binding level at 1 uM by Kinomescan method relative to control
[8] = molecular target: Serine/threonine-protein kinase WNK3 (Homo sapiens) (UniProt Q9BYP7); experiment: Binding affinity to wild-type human partial length WNK3 (M1 to D434 residues) expressed in mammalian expression system assessed as residual binding level at 1 uM by Kinomescan method relative to control
[9] = molecular target: Serine/threonine-protein kinase ICK (Homo sapiens) (UniProt Q9UPZ9); experiment: Binding affinity to wild-type human partial length ICK (M1 to P314 residues) expressed in mammalian expression system assessed as residual binding level at 1 uM by Kinomescan method relative to control; how it was run: as §1
Serine/threonine-protein kinase ICK (Homo sapiens), sequence (Q9UPZ9 whole entry, the tested form may be a part): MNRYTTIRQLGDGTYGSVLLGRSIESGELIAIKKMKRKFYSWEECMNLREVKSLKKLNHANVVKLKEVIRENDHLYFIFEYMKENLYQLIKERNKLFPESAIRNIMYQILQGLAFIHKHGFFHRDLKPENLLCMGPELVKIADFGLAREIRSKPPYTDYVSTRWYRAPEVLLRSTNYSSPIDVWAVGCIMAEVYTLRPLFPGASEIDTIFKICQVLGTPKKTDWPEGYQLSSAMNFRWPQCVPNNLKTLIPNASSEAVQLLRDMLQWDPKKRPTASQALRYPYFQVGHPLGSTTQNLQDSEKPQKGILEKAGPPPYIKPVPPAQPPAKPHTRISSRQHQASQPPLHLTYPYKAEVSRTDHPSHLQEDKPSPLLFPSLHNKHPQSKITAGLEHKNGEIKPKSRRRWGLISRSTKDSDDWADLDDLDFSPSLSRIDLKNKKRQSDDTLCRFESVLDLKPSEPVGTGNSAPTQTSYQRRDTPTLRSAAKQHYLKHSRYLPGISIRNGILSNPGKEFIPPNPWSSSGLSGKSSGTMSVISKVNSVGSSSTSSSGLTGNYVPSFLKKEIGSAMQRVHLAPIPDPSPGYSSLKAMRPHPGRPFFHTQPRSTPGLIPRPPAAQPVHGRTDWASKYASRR

[10] = molecular target: Serine/threonine-protein kinase VRK2 (Homo sapiens) (UniProt Q86Y07); experiment: Binding affinity to wild-type human partial length VRK2 (M1 to T336 residues) expressed in mammalian expression system assessed as residual binding level at 1 uM by Kinomescan method relative to control; how it was run: as §2
[11] = molecular target: Mitogen-activated protein kinase kinase kinase 19 (Homo sapiens) (UniProt Q56UN5); experiment: Binding affinity to wild-type human partial length YSK4 (T1019 to H1328 residues) expressed in mammalian expression system assessed as residual binding level at 1 uM by Kinomescan method relative to control; how it was run: as §2
[12] = molecular target: Serine/threonine-protein kinase 17A (Homo sapiens) (UniProt Q9UEE5); experiment: Binding affinity to wild-type human partial length DRAK1 (R32 to E363 residues) expressed in bacterial expression system assessed as residual binding level at 1 uM by Kinomescan method relative to control
[13] = molecular target: Dual specificity protein kinase CLK3 (Homo sapiens) (UniProt P49761); experiment: Binding affinity to wild-type human full length CLK3 (M1 to R490 residues) expressed in bacterial expression system assessed as residual binding level at 1 uM by Kinomescan method relative to control
How it was run: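 Active-site-directed KinomeScan competition binding panel covering 468 kinases, compound tested at 1 μM. Each readout is the kinase signal remaining with compound, expressed as a percentage of the DMSO control. […]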

[14] = molecular target: Ribosomal protein S6 kinase alpha-1 (Homo sapiens) (UniProt Q15418); experiment: Binding affinity to wild-type human partial length C- terminal RSK1 kinase domain 2 (P360 to L681 residues) expressed in bacterial expression system assessed as residual binding level at 1 uM by Kinomescan method relative to control
Ribosomal protein S6 kinase alpha-1 (Homo sapiens), sequence (Q15418 whole entry, the tested form may be a part): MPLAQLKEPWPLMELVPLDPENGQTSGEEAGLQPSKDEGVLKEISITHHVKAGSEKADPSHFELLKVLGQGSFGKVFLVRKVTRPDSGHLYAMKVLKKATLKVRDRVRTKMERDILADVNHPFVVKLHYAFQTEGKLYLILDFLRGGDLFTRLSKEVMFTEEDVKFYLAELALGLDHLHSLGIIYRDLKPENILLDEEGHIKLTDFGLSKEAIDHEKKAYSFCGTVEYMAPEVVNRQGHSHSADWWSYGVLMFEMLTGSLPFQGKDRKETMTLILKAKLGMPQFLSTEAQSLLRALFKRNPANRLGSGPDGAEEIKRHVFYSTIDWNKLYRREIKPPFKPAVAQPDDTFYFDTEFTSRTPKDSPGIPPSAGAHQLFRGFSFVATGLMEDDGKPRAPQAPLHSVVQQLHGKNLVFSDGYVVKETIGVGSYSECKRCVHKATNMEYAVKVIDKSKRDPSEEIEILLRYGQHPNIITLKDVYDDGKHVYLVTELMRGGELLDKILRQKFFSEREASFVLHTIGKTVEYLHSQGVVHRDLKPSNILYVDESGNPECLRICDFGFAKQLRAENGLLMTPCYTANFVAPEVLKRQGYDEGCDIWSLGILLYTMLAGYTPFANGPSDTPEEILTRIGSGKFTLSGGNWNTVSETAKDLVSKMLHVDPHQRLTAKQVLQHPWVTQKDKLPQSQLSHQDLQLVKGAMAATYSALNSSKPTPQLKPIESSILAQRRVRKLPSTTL

[15] = molecular target: Ribosomal protein S6 kinase alpha-4 (Homo sapiens) (UniProt O75676); experiment: Binding affinity to wild-type human partial length N-terminal RPS6KA4 kinase domain 1 expressed in bacterial expression system assessed as residual binding level at 1 uM by Kinomescan method relative to control
[16] = molecular target: Serine/threonine-protein kinase mTOR (Homo sapiens) (UniProt P42345); experiment: Binding affinity to wild-type human partial length MTOR (L1382 to W2549 residues) expressed in mammalian expression system assessed as residual binding level at 1 uM by Kinomescan method relative to control; how it was run: as §1
[17] = molecular target: Mitogen-activated protein kinase kinase kinase kinase 2 (Homo sapiens) (UniProt Q12851); experiment: Binding affinity to wild-type human partial length MAP4K2 (M1 to G318 residues) expressed in mammalian expression system assessed as residual binding level at 1 uM by Kinomescan method relative to control
[18] = molecular target: Serine/threonine-protein kinase Nek4 (Homo sapiens) (UniProt P51957); experiment: Binding affinity to wild-type human full length NEK4 (M1 to F841 residues) expressed in mammalian expression system assessed as residual binding level at 1 uM by Kinomescan method relative to control
Serine/threonine-protein kinase Nek4 (Homo sapiens), sequence (P51957 whole entry, looked up, the tested form may be a part): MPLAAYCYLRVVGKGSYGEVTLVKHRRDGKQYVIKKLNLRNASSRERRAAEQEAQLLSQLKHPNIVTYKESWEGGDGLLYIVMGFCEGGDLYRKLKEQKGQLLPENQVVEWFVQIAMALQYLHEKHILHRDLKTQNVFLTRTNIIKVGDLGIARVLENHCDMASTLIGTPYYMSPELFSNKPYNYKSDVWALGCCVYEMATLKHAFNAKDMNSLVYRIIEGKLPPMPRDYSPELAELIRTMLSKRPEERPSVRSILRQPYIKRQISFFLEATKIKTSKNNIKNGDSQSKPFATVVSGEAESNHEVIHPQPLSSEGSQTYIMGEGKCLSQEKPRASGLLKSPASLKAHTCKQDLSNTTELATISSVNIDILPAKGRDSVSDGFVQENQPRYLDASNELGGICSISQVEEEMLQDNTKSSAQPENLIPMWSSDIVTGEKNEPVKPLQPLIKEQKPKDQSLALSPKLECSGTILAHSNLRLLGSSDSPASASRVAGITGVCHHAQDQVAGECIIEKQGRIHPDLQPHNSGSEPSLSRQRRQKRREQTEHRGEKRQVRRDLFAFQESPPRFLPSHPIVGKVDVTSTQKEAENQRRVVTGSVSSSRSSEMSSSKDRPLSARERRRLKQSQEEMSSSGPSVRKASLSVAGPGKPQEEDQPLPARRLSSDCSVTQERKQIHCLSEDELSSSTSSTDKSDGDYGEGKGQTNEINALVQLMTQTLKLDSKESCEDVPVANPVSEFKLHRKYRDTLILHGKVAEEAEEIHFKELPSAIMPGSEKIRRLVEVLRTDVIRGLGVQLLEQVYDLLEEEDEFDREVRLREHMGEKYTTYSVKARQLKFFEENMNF
How it was run: (§3)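 KinomeScan, an active site-directed competition binding panel of 468 kinases. The test compound was at 1 μM. The readout is remaining kinase binding as a percentage of the DMSO control. Scores above 35% were treated as weak binding and not listed.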

[19] = molecular target: Cyclin-dependent kinase 13 (Homo sapiens) (UniProt Q14004); experiment: Binding affinity to wild-type human partial length CDC2L5 (H675 to S1054 residues) expressed in mammalian expression system assessed as residual binding level at 1 uM by Kinomescan method relative to control
[20] = molecular target: Mitotic checkpoint serine/threonine-protein kinase BUB1 (Homo sapiens) (UniProt O43683); experiment: Binding affinity to wild-type human partial length BUB1 (Q724 to K1085 residues) expressed in mammalian expression system assessed as residual binding level at 1 uM by Kinomescan method relative to control; how it was run: as §3
Mitotic checkpoint serine/threonine-protein kinase BUB1 (Homo sapiens), sequence (O43683 whole entry, looked up, the tested form may be a part): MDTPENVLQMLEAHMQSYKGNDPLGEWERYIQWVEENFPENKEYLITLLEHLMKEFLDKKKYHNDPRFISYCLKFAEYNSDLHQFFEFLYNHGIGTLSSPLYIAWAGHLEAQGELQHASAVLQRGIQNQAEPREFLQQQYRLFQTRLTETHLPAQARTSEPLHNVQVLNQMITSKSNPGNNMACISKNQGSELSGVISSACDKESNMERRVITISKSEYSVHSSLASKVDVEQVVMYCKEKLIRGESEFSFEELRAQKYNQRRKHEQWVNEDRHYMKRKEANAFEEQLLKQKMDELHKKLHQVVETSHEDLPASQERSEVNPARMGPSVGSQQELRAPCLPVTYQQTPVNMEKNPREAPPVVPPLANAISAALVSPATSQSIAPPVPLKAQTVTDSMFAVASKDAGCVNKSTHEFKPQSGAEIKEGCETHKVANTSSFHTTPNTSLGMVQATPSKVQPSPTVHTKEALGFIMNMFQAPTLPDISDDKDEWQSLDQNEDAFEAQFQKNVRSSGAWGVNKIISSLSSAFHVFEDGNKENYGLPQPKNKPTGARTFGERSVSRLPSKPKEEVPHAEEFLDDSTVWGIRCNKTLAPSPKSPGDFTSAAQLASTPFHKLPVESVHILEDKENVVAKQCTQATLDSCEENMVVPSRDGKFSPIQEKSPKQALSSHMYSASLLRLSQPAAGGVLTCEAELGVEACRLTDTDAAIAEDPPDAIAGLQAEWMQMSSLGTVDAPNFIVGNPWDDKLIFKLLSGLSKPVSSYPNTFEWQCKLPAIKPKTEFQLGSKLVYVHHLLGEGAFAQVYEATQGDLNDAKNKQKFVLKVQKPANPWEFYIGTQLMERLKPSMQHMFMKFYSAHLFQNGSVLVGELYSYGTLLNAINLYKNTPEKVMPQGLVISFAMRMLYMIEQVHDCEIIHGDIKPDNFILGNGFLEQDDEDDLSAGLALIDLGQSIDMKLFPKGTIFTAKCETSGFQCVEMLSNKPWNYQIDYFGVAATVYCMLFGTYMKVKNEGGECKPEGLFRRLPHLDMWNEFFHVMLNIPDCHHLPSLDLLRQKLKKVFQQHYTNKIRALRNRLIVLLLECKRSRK

[21] = molecular target: Tyrosine-protein kinase Fgr (Homo sapiens) (UniProt P09769); experiment: Binding affinity to wild-type human partial length FGR (L233 to T529 residues) expressed in bacterial expression system assessed as residual binding level at 1 uM by Kinomescan method relative to control; how it was run: as §1

## C=CC(=O)Nc1ccccc1Nc1nc(Nc2ccc(N3CCN(C)CC3)cc2)ncc1C(=O)Nc1c(C)cccc1Cl
[1]
  Activity: 100%
[2]
  Activity: 99%
[3]
  Activity: 83%
[4]
  Activity: 100%
[5]
  Activity: 100%
[6]
  Activity: 0.9%
[7]
  Activity: 100%
[8]
  Activity: 100%
[9]
  Activity: 96%
[10]
  Activity: 71%
[11]
  Activity: 83%
[12]
  Activity: 100%
[13]
  Activity: 100%
[14]
  Activity: 100%
[15]
  Activity: 100%
[16]
  Activity: 98%
[17]
  Activity: 100%
[18]
  Activity: 94%
[19]
  Activity: 92%
[20]
  Activity: 88%
[21]
  Activity: 30%
